Assay outcomes: PubChem, SRMLSC
H69AR inhibit: growth inhibitors of human H69AR lung tumor cells. H69AR lung tumor viability, ATP luminescence, 72 h; stronger effect = lower value. viability, % at 10 µM. 85,000 tested, 6% active. AID 598;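 active = viability at or below 40%; inactive = viability above 40%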;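 note: multidrug resistant small cell line overexpressing MRP-1 efflux transporter; 100% = mean luminescence of untreated control wells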
PTEN del growth: PTEN-deleted cell growth suppression | viability, % at 10 µM | HCT116 PTEN-null viability, CellTiter-Glo, 60 h; stronger effect = lower value | AID 827 | 140,000 tested, 1.2% active;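 active = viability at or below a set limit, 4 SD under the median of all tested compounds, cut at about 3.7% in these data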;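 note: PTEN knockout HCT116 line with beta catenin targeted HCT116 as companion control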
Fibroblast inh: blocks proliferation of human lung fibroblasts | LL 47 human lung fibroblast viability, ATP luminescence; stronger effect = lower value | viability, % at 10 µM | 85,000 tested, 1.1% active;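 active = viability at or below 50% in the single dose screen; inactive = viability above 50%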;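 note: compound exposure lasted 72 h before the ATP readout; 100% = median luminescence of untreated cell-only wells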
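material = human LL 47 lung fibroblast cells | dosing = compounds added from tenfold dosing solution, 0.1% DMSO final | timing = overnight cell rest, 72 h compound treatment at 37 °C | measured by = CellTiter-Glo luminescence measuring cellular ATP | evaluation = % viability versus median cells-only luminescence | control set = cell-only wells, no compound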
bCat KO growth: beta-catenin-lacking colon tumor cell growth suppression; viability, % at 10 µM; AID 818; 140,000 tested, 1.5% active; HCT116 beta-catenin knockout viability, CellTiter-Glo, 60 h; stronger effect = lower value;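 active = viability at or under a set limit, the compound median less 4 SD, cut at about 6% in these data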;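 note: 0% = Hyamine 1622 control at 20 µM and 100% = untreated cell control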
HUVEC inhibit: human endothelial cell proliferation inhibition. HUVEC proliferation, CellTiter-Glo luminescence, 72 h; stronger effect = lower value. viability, % at 10 µM (by protocol). 86,000 tested, 1.1% active. AID 648;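 active = viability at or below 30%; inactive = viability above 30%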;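 note: 100% = median luminescence of DMSO-only cell control wells on each plate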
Active calls of the source: *. The full list was thinned out, with hits kept by preference.

For Cc1ccc(C)c(-n2nnnc2Sc2nnnn2-c2ccccc2)c1 the results were H69AR inhibit 2.3*, PTEN del growth 1.8*, Fibroblast inh 24*, bCat KO growth 2.0* and HUVEC inhibit 15*.
Screening CCOc1ccc(Nc2cc(C)nc(-n3nc(C)cc3C)n2)cc1 returned PTEN del growth 15 and bCat KO growth 21.
For CC/C(=N\N=C1\SC(C)C(=O)N1Cc1ccco1)c1ccccc1 (configuration not stated) the results were PTEN del growth 95 and bCat KO growth 87.
`CN(C)S(=O)(=O)c1cccc(C(=O)Nc2ccccc2[N+](=O)[O-])c1` gave PTEN del growth 6 and bCat KO growth 13.
Screening N#CCCN(C(=O)COc1ccc(Cl)cc1Cl)c1ccccc1 returned PTEN del growth 97 and bCat KO growth 91.
Cc1onc(-c2ccccc2)c1C(=O)Nc1ccccc1N1CCOCC1 was read as H69AR inhibit 31*, PTEN del growth 86, Fibroblast inh 92, bCat KO growth 84 and HUVEC inhibit 84.
For Fc1ccc(-c2cc3nc4c(c(N5CCOCC5)n3n2)CCCC4)cc1 the results were H69AR inhibit 35*, PTEN del growth 72, Fibroblast inh 80, bCat KO growth 77 and HUVEC inhibit 53.
For COc1ccc2oc3cc(C)[n+]([O-])c(-c4ccc(C)cc4)c3c2c1 the results were PTEN del growth 53 and bCat KO growth 45.
`Cc1ccc2nc(SCc3cn4cccnc4n3)[nH]c2c1` gave PTEN del growth 88 and bCat KO growth 95.
For O=C(CN(c1ccccc1)S(=O)(=O)c1ccccc1[N+](=O)[O-])NN=C1CCCCCCC1 the results were PTEN del growth 95 and bCat KO growth 90.
Screening Nc1c(C(=O)NCCN2CCOCC2)c2nc3ccccc3nc2n1CCc1ccccc1F returned H69AR inhibit 26*, PTEN del growth 3.8*, Fibroblast inh 92, bCat KO growth 3.6* and HUVEC inhibit 43.
O=C(/C(=C/c1ccc(Cl)cc1)c1nc2ccccc2[nH]1)c1ccccc1 was read as PTEN del growth 0.8* and bCat KO growth 1.2*.
`CC(=O)CSc1nsc(SCC(C)=O)c1C#N` gave H69AR inhibit 31*, PTEN del growth 70, bCat KO growth 67 and HUVEC inhibit 89.
For CCOC(=O)C1=C(C)NC(=O)NC1c1ccoc1 (configuration not stated) the results were bCat KO growth 99.
`CCCc1nc(SCC(=O)N2CCCC2)c2ccccc2n1` gave H69AR inhibit 38*, PTEN del growth 70, Fibroblast inh 93, bCat KO growth 79 and HUVEC inhibit 82.
`Cc1cccc(Nc2nc(-c3ccccn3)cs2)n1` gave H69AR inhibit 3.9*, PTEN del growth 20, Fibroblast inh 69, bCat KO growth 17 and HUVEC inhibit 60.
For COC(=O)c1ccc(NC(=O)COc2ccc(S(=O)(=O)N3CCCCC3)cc2)cc1 the results were H69AR inhibit 58, PTEN del growth 76, Fibroblast inh 86, bCat KO growth 86 and HUVEC inhibit 99.
`COc1cc(CNCCc2ccc(F)cc2)ccc1OCc1ccc(Cl)nc1` gave PTEN del growth 15 and bCat KO growth 15.
`CC(Sc1nnc(-c2cccs2)n1Cc1ccccc1)C(=O)NCc1ccc2c(c1)OCO2` (configuration not stated) gave H69AR inhibit 30*, PTEN del growth 74, Fibroblast inh 87, bCat KO growth 79 and HUVEC inhibit 79.
Screening CCOc1ccccc1NC(=O)Cn1nnc(C(=O)Nc2ccc(C)cc2)c1N returned H69AR inhibit 78, PTEN del growth 107, Fibroblast inh 83, bCat KO growth 89 and HUVEC inhibit 76.
Screening COc1cc(/C=C(/NC(=O)c2ccccc2)C(=O)Nc2ccc(O)cc2)c([N+](=O)[O-])cc1OC returned PTEN del growth 89 and bCat KO growth 88.
CC(C)NC(=O)c1sc2nc(-c3cccs3)cc(-c3cccs3)c2c1N was read as H69AR inhibit 76, PTEN del growth 101, Fibroblast inh 96, bCat KO growth 95 and HUVEC inhibit 74.
